In ChEMBL document CHEMBL1152480, “Synthesis of novel carbazole based macrocyclic amides as potential antimicrobial agents” (2009):
In brackets after ≈: the same amount, converted by molar mass.

What was measured:
[1] = test system: Macrophomina phaseolina; assay: Antifungal activity against Macrophomina phaseolina after 3 days by well diffusion assay; format: functional; details: for MIC: 72 h
Summary of the method: (§1)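 Fungi maintained on potato dextrose agar (potato 200 g/l, dextrose 20 g/l; pH 6.5) at room temperature (28 ± 2 °C). Well diffusion assay against DMSO control; MIC read as lowest concentration causing prominent inhibition of fungal growth after 3 days incubation at 37 °C.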

[2] = test system: Alternaria alternata; assay: Antifungal activity against Alternaria alternata after 3 days by well diffusion assay; format: functional; details: for MIC: 72 h; summary of the method: as §1
[3] = test system: Rhizoctonia solani; assay: Antifungal activity against Rhizoctonia solani after 3 days by well diffusion assay; format: functional; details: for MIC: 72 h; summary of the method: as §1
[4] = test system: Proteus mirabilis; assay: Antibacterial activity against Proteus mirabilis after 24 hrs by well diffusion assay; format: functional
Summary of the method: (§2)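 Bacteria kept on nutrient agar (beef extract, yeast extract, peptone, NaCl; pH 7.2) at room temperature (28 ± 2 °C). Compounds tested by well diffusion against DMSO control, tetracycline reference. MIC taken as lowest concentration giving prominent inhibition of bacterial growth after 24 h at 37 °C.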

[5] = test system: Curvularia lunata; assay: Antifungal activity against Curvularia lunata after 3 days by well diffusion assay; format: functional; details: for MIC: 72 h; summary of the method: as §1
[6] = test system: Salmonella enterica subsp. enterica; assay: Antibacterial activity against Salmonella typhi after 24 hrs by well diffusion assay; format: functional, Salmonella enterica subsp. enterica serovar Typhi; details: for Activity: Salmonella enterica subsp. enterica serovar Typhi
Summary of the method: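 S. typhi kept on nutrient agar (beef extract, yeast extract, peptone, NaCl, agar; pH 7.2) at 28 ± 2 °C. Agar well diffusion with DMSO as control and tetracycline as reference. MIC taken as the lowest concentration giving prominent inhibition of bacterial growth after 24 h at 37 °C.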

[7] = test system: Staphylococcus aureus; assay: Antibacterial activity against Staphylococcus aureus after 24 hrs by well diffusion assay; format: functional; summary of the method: as §2
[8] = test system: Proteus vulgaris; assay: Antibacterial activity against Proteus vulgaris after 24 hrs by well diffusion assay; format: functional; summary of the method: as §2

SMILES	Activity [1]	MIC [1] [µg/mL]	Activity [2]	MIC [2] [µg/mL]	Activity [3]	MIC [3] [µg/mL]	Activity [4]	MIC [4] [µg/mL]	Activity [5]	MIC [5] [µg/mL]	MIC [6] [µg/mL]	Activity [6]	Activity [7]	MIC [7] [µg/mL]	Activity [8]	MIC [8] [µg/mL]
CCn1c2ccc3cc2c2cc(ccc21)CSc1ccccc1NC(=O)COc1ccc2ccccc2c1-c1c(ccc2ccccc12)OCC(=O)Nc1ccccc1SC3	Dose-dependent effect	15 (≈ 17.9 µM)	Dose-dependent effect	10 (≈ 12 µM)	Dose-dependent effect	20 (≈ 23.9 µM)	Dose-dependent effect	5 (≈ 5.98 µM)	Dose-dependent effect	10 (≈ 12 µM)	10 (≈ 12 µM)	Dose-dependent effect	Dose-dependent effect	10 (≈ 12 µM)	Dose-dependent effect	5 (≈ 5.98 µM)
CCn1c2ccc3cc2c2cc(ccc21)CSc1ccccc1NC(=O)COc1cccc(c1)OCC(=O)Nc1ccccc1SC3	Dose-dependent effect	45 (≈ 68.2 µM)	Dose-dependent effect	25 (≈ 37.9 µM)	Dose-dependent effect	50 (≈ 75.8 µM)	Dose-dependent effect	20 (≈ 30.3 µM)	Dose-dependent effect	35 (≈ 53 µM)	30 (≈ 45.5 µM)	Dose-dependent effect	Dose-dependent effect	40 (≈ 60.6 µM)	Dose-dependent effect	60 (≈ 90.9 µM)
CN(C)[C@@H]1C(O)=C(C(N)=O)C(=O)[C@@]2(O)C(O)=C3C(=O)c4c(O)cccc4[C@@](C)(O)[C@H]3C[C@@H]12 [TETRACYCLINE]								20 (≈ 45 µM)			15 (≈ 33.8 µM)			20 (≈ 45 µM)		35 (≈ 78.8 µM)
CCn1c2ccc3cc2c2cc(ccc21)CSc1ccccc1NC(=O)c1ccccc1-c1ccccc1C(=O)Nc1ccccc1SC3	Dose-dependent effect	15 (≈ 22.2 µM)	Dose-dependent effect	25 (≈ 37 µM)	Dose-dependent effect	20 (≈ 29.6 µM)	Dose-dependent effect	40 (≈ 59.2 µM)	Dose-dependent effect	20 (≈ 29.6 µM)	60 (≈ 88.8 µM)	Dose-dependent effect	Dose-dependent effect	70 (≈ 104 µM)	Dose-dependent effect	40 (≈ 59.2 µM)
CCn1c2ccc3cc2c2cc(ccc21)CSc1ccccc1NC(=O)c1ccc(cc1)OCc1ccccc1COc1ccc(cc1)C(=O)Nc1ccccc1SC3	Dose-dependent effect	50 (≈ 61.6 µM)	Dose-dependent effect	15 (≈ 18.5 µM)	Dose-dependent effect	40 (≈ 49.3 µM)	Dose-dependent effect	10 (≈ 12.3 µM)	Dose-dependent effect	20 (≈ 24.6 µM)	20 (≈ 24.6 µM)	Dose-dependent effect	Dose-dependent effect	30 (≈ 36.9 µM)	Dose-dependent effect	40 (≈ 49.3 µM)
COC(=O)Nc1nc2ccccc2[nH]1 [CARBENDAZIM]		18 (≈ 94.1 µM)		12 (≈ 62.8 µM)		25 (≈ 131 µM)				15 (≈ 78.5 µM)						
CCn1c2ccc3cc2c2cc(ccc21)CSc1ccccc1NC(=O)c1cccc(c1)C(=O)Nc1ccccc1SC3	Dose-dependent effect	30 (≈ 50 µM)	Dose-dependent effect	15 (≈ 25 µM)	Dose-dependent effect	30 (≈ 50 µM)	Dose-dependent effect	50 (≈ 83.4 µM)	Dose-dependent effect	20 (≈ 33.3 µM)	50 (≈ 83.4 µM)	Dose-dependent effect	Dose-dependent effect	20 (≈ 33.3 µM)	Dose-dependent effect	60 (≈ 100 µM)
CCn1c2ccc3cc2c2cc(ccc21)CSc1ccccc1NC(=O)c1cccc(n1)C(=O)Nc1ccccc1SC3	Dose-dependent effect	10 (≈ 16.6 µM)	Dose-dependent effect	15 (≈ 25 µM)	Dose-dependent effect	20 (≈ 33.3 µM)	Dose-dependent effect	5 (≈ 8.32 µM)	Dose-dependent effect	15 (≈ 25 µM)	30 (≈ 49.9 µM)	Dose-dependent effect	Dose-dependent effect	10 (≈ 16.6 µM)	Dose-dependent effect	30 (≈ 49.9 µM)
